Source: ChEMBL document CHEMBL4052637, “Discovery and Characterization of R/S-N-3-Cyanophenyl-N'-(6-tert-butoxycarbonylamino-3,4-dihydro-2,2-dimethyl-2H-1-benzopyran-4-yl)urea, a New Histone Deacetylase Class III Inhibitor Exerting Antiproliferative Activity against Cancer Cell Lines” (J Med Chem, 2017)
Active and inactive are the calls of the source. The calls are words filed in the database; no cut-off is given here.

Key:
[1] = Selectivity index, ratio of IC50 for mouse astrocytes to IC50 for human T98G cells
[2] = Antiproliferative activity against human U373 cells after 72 hrs by MTT assay; assay type: functional, cell-based, U-373MG ATCC; conditions: U373 MG
Summary of the method: (§1)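 MTT assay: cells in RPMI 1640 with 10% heat-inactivated FCS at 37 °C and 5% CO2 were seeded 24 h before treatment. They were exposed 72 h to compound at 0.01–100 μM, with DMSO as solvent.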

[3] = target: Histone deacetylase 11 (Homo sapiens) (UniProt Q96DB2); assay: Inhibition of N-terminal His-tagged recombinant human HDAC11 expressed in baculovirus infected insect Sf9 cells at 0.1 to 100 uM using Fluor-de-Lys-SIRT1 as substrate after 15 mins by fluorescence assay
Histone deacetylase 11 (Homo sapiens), sequence (Q96DB2 whole entry): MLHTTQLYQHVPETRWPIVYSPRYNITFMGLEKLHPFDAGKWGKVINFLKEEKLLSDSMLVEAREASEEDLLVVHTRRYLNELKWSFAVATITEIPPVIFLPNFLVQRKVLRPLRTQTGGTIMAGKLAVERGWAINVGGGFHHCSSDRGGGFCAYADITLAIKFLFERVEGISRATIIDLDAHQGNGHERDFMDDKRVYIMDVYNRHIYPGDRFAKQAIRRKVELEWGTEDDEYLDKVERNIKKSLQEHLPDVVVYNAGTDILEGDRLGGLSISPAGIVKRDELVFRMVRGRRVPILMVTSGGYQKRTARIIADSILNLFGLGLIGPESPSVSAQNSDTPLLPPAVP

[4] = target: T1, NAD-dependent protein deacetylase sirtuin-1 (Homo sapiens) (UniProt Q96EB6); assay: Inhibition of SIRT1 in human Hs683 cells assessed as increase of histone H4 acetylation after 8 hrs by Western blotting method; assay type: cell-based
T1 sequence (whole entry): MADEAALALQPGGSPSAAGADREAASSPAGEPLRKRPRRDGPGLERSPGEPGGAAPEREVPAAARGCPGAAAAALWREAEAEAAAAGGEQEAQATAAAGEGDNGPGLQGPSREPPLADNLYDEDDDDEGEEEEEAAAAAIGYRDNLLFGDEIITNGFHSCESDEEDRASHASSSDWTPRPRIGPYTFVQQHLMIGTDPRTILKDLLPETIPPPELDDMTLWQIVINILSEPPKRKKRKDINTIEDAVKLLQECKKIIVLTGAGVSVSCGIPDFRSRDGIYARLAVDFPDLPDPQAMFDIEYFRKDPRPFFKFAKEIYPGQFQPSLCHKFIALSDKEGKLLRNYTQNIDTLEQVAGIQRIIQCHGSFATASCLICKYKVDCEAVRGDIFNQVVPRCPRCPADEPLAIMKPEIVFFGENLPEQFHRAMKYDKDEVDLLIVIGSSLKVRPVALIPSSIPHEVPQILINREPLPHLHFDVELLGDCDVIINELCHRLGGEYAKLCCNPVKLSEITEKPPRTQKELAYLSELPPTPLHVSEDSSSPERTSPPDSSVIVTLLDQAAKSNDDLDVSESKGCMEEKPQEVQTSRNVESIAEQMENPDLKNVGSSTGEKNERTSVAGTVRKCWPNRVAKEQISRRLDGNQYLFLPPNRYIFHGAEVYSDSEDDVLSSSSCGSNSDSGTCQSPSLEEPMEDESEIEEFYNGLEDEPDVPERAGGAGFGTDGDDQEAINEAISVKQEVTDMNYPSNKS

U-373MG ATCC [5] = assay: Cell cycle arrest in human U373 cells assessed as accumulation at G1 phase at IC50 after 24 to 48 hrs by propidium iodide staining-based flow cytometry; assay type: functional
Summary of the method: (§2)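 Cells were exposed to compound at the IC50 for each line from the 72 h MTT assay, or to a reference HDAC inhibitor at 2 μM. Cell cycle distribution was analyzed after 24 and 48 h. Results are mean ± SD of three independent experiments, with p values against control cells.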

U-373MG ATCC [6] = assay: Inhibition of spheroid forming capacity of human U373 cells assessed as decrease in surface area of tumor spheroids at 5 to 10 uM treated for 24 hrs measured after 96 hrs by bright field microscopic method; assay type: functional, cell-based
Summary of the method: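 Spheroids formed from 1 × 10^3 cells in 25 μL. Cells were pretreated 24 h with compound then left untreated 96 h, or untreated spheroids were cultured 96 h with compound. Surface measured from bright-field images; volume in voxels from 3D plots after image segmentation. Mean ± SD of three independent experiments.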

Hs 683 [7] = assay: Inhibition of 3D tumor-like growth of human Hs683 cells assessed as decrease in ATP level at 5 to 10 uM treated for 24 hrs measured after 96 hrs by CellTiter-Glo assay; assay type: functional, cell-based
Summary of the method: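 Spheroids were grown from a starting suspension of 1 × 10^3 cells in 25 μL. Cells were pretreated 24 h with compound, then left untreated for 96 h. Spheroids were harvested and mixed with CellTiter-Glo 3D reagent, shaken 5 min and stabilized 25 min, then luminescence was read. Mean ± SD of three independent experiments.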

SW1573 = assay: Antiproliferative activity against human SW1573 cells after 72 hrs by MTT assay; assay type: functional, cell-based; summary of the method: as §1
KB 3-1 = assay: Antiproliferative activity against human KB-3-1 cells after 72 hrs by MTT assay; assay type: functional, cell-based; summary of the method: as §1
Hs 683 [8] = assay: Potency index, ratio of EX-527 IC50 to test compound IC50 for human Hs683 cells; assay type: functional
Hs 683 [9] = assay: Potency index, ratio of AGK2 IC50 to test compound IC50 for human Hs683 cells; assay type: functional
Hs 683 [10] = assay: Cell cycle arrest in human Hs683 cells assessed as accumulation at G2/M phase at 2 uM after 24 to 48 hrs by propidium iodide staining-based flow cytometry; assay type: functional; conditions: 5.8 uM, in the assay text read “at 5.8 uM” for “at 2 uM”; summary of the method: as §2
HL-60(TB) = assay: Growth inhibition of human HL-60(TB) cells after 48 hrs by SRB assay; assay type: functional; conditions: HL-60, 48 h
NCI-H226 = assay: Growth inhibition of human NCI-H226 cells after 48 hrs by SRB assay; assay type: functional; conditions: NCI-H226, 48 h
HCC 2998 = assay: Growth inhibition of human HCC2998 cells after 48 hrs by SRB assay; assay type: functional; conditions: HCC 2998, 48 h
HT-29 = assay: Growth inhibition of human HT-29 cells after 48 hrs by SRB assay; assay type: functional; conditions: HT-29, 48 h
SF-295 = assay: Growth inhibition of human SF295 cells after 48 hrs by SRB assay; assay type: functional; conditions: SF-295, 48 h
SF-539 = assay: Growth inhibition of human SF539 cells after 48 hrs by SRB assay; assay type: functional; conditions: SF-539, 48 h
SNB-75 = assay: Growth inhibition of human SNB75 cells after 48 hrs by SRB assay; assay type: functional; conditions: SNB-75, 48 h
M14 = assay: Growth inhibition of human M14 cells after 48 hrs by SRB assay; assay type: functional; conditions: M14, 48 h
NCI/ADR-RES = assay: Growth inhibition of human NCI-ADR-RES cells after 48 hrs by SRB assay; assay type: functional
ACHN = assay: Growth inhibition of human ACHN cells after 48 hrs by SRB assay; assay type: functional
RXF 393 = assay: Growth inhibition of human RXF393 cells after 48 hrs by SRB assay; assay type: functional; conditions: RXF 393, 48 h
TK-10 = assay: Growth inhibition of human TK10 cells after 48 hrs by SRB assay; assay type: functional; conditions: TK-10, 48 h
UO-31 = assay: Growth inhibition of human UO31 cells after 48 hrs by SRB assay; assay type: functional; conditions: UO-31, 48 h
PC-3 = assay: Growth inhibition of human PC3 cells after 48 hrs by SRB assay; assay type: functional; conditions: PC-3, 48 h
MCF7 = assay: Growth inhibition of human MCF7 cells after 48 hrs by SRB assay; assay type: functional; conditions: MCF7, 48 h
T47D = assay: Growth inhibition of human T47D cells after 48 hrs by SRB assay; assay type: functional

In the case of `CC(C)(C)OC(=O)Nc1ccc2c(c1)C(NC(=O)Nc1cccc(C#N)c1)CC(C)(C)O2` (stereo not drawn), the “Ratio IC50” value [1] is reported as greater than 10, the IC50 [2] is reported as 6 to 7.5 µM and the inhibition [3] is reported as “inactive”. The inhibition [4] was “Dose-dependent effect”, the Activity (U-373MG ATCC [5]) was “Active” and the inhibition (U-373MG ATCC [6]) was “Active”. For the same compound, the inhibition (Hs 683 [7]) was “Active”, the Activity (SW1573) was “Active” and the Activity (KB 3-1) was “Active”. The “Ratio IC50” value (Hs 683 [8]) was 20, the “Ratio IC50” value (Hs 683 [9]) was 6 - 14 and the Activity (Hs 683 [10]) was “Active”. It also gave a GI50 (HL-60(TB)) of 2.57 µM, a GI50 (NCI-H226) of 2 µM and a GI50 (HCC 2998) of 5.13 µM. For the same compound, the GI50 (HT-29) was 6.92 µM, the GI50 (SF-295) was 2.29 µM and the GI50 (SF-539) was 6.61 µM. It also gave a GI50 (SNB-75) of 5.89 µM, a GI50 (M14) of 4.17 µM and a GI50 (NCI/ADR-RES) of 3.09 µM. It also gave a GI50 (ACHN) of 3.8 µM, a GI50 (RXF 393) of 6.17 µM and a GI50 (TK-10) of 5.5 µM. It also gave a GI50 (UO-31) of 4.27 µM, a GI50 (PC-3) of 0.759 µM and a GI50 (MCF7) of 2.14 µM. It also gave a GI50 (T47D) of 2.69 µM.
